Assay results: ChEMBL document CHEMBL1123193, “The lysine pathway as a target for a new genera of synthetic antibacterial antibiotics?” (1986)
≈ marks a conversion by molar mass, not a printed value.

What was measured:
Escherichia coli [1] = assay: Percent of inhibition of diaminopimelic acid decarboxylase at 1 mmol of amino acid
In short: (§1)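 Enzyme was meso-DAP decarboxylase isolated and purified from E. coli ATCC 9637. Inhibition measured as decarboxylation of labeled meso-DAP in the presence of the test amino acid.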

Escherichia coli [2] = assay: Minimum inhibitory concentration required for the inhibition of Escherichia coli ATCC 9637; type: functional
In short: (§2)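 Agar dilution on Davis and Mingioli solid medium, supplemented with amino acids where needed. MIC taken as the lowest concentration giving complete growth inhibition, expressed in micrograms.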

Escherichia coli [3] = assay: Compound is evaluated for the inhibition of bacterial growth (Escherichia coli ATCC 9637) in the liquid medium at 5 mmol of amino acid; type: functional
In short: (§3)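 Davis and Mingioli liquid medium, 4.8 mL, inoculated with 0.2 mL of an 18-h liquid culture of the test organism, with 0.1 mL of compound solution added. Growth followed by absorbance at 660 nm. Percent inhibition calculated after 6 h at 37 °C.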

Escherichia coli [4] = assay: Percent of inhibition of diaminopimelic acid decarboxylase at 5 mmol of amino acid; in short: as §1
Escherichia coli [5] = assay: Compound is evaluated for the growth of Escherichia coli W7 in the presence lysine in liquid medium; Growth is observed; type: functional, organism-based
Escherichia coli [6] = assay: Percent of inhibition of diaminopimelic acid decarboxylase at 5 mmol of amino acids, 1.05 mmol/L of labeled meso-DAP, and 32 umol/L of PLP; in short: as §1
Escherichia coli [7] = assay: Percent of inhibition of diaminopimelic acid decarboxylase at 10 mmol of amino acids, 1.05 mmol/L of labeled meso-DAP, and 32 umol/L of PLP; in short: as §1
Escherichia coli [8] = assay: Percent of inhibition of diaminopimelic acid decarboxylase at 1 mmol of amino acids, 1.05 mmol/L of labeled meso-DAP, and 32 umol/L of PLP; in short: as §1
Escherichia coli [9] = assay: Minimum inhibitory concentration compared to D-cycloserine, against Escherichia coli UB 1005; type: functional; in short: as §2
Pseudomonas aeruginosa [10] = assay: Minimum inhibitory concentration compared to D-cycloserine, against Pseudomonas aeruginosa A22; type: functional; in short: as §2
Pseudomonas aeruginosa [11] = assay: Minimum inhibitory concentration required for the inhibition of Pseudomonas aeruginosa A22; type: functional; in short: as §2
[12] = test system: Providencia alcalifaciens; assay: Minimum inhibitory concentration compared to D-cycloserine, against providencia alcalifaciens 58.62; type: functional; in short: as §2
Providencia rettgeri = assay: Minimum inhibitory concentration compared to D-cycloserine, against Proteus rettgeri 53.100; type: functional; in short: as §2
Serratia marcescens = assay: Minimum inhibitory concentration compared to D-cycloserine, against Serratia marcescens A 174; type: functional; in short: as §2
Serratia liquefaciens = assay: Minimum inhibitory concentration compared to D-cycloserine, against Serratia liquefaciens 52.56; type: functional; in short: as §2
Klebsiella pneumoniae = assay: Minimum inhibitory concentration compared to D-cycloserine, against Klebsiella pneumoniae 53.153; type: functional; in short: as §2
Escherichia coli [13] = assay: Minimum inhibitory concentration compared to D-cycloserine, against Escherichia coli ATCC 9637; type: functional; in short: as §2
[14] = Minimum inhibitory concentration compared to D-cycloserine, against Moraxella glucidolytica 52.90; type: functional; in short: as §2
Escherichia coli [15] = assay: Minimum inhibitory concentration compared to D-cycloserine, against Escherichia coli DC2; type: functional; in short: as §2
Enterobacter cloacae [16] = assay: Minimum inhibitory concentration compared to D-cycloserine, against Enterobacter cloacae 60.22
Citrobacter freundii = assay: Minimum inhibitory concentration compared to D-cycloserine, against Citrobacter freundii 55.13; type: functional; in short: as §2
Escherichia coli [17] = assay: Compound is evaluated for the growth of Escherichia coli W7 in the liquid medium at 100 ug/mL.; Absence of growth; type: functional, organism-based
Escherichia coli [18] = assay: Compound is evaluated for the inhibition of bacterial growth (Escherichia coli ATCC 9637) in the liquid medium at 2 mmol of amino acid; type: functional; in short: as §3
Escherichia coli [19] = assay: Percent of inhibition of diaminopimelic acid decarboxylase at 1 mmol of amino acid, 1.05 mmol/L of labeled meso-DAP, and 32 umol/L of PLP; in short: as §1
Escherichia coli [20] = assay: Percent of inhibition of diaminopimelic acid decarboxylase at 2 mmol of amino acid, 1.05 mmol/L of labeled meso-DAP, and 32 umol/L of PLP; in short: as §1
Escherichia coli [21] = assay: Compound is evaluated for the inhibition of bacterial growth (Escherichia coli ATCC 9637) in the liquid medium at 1 mmol of amino acid; type: functional; in short: as §3
Pseudomonas aeruginosa [22] = assay: Not Plasmodium species; type: functional
Escherichia coli [23] = assay: Percent of inhibition of diaminopimelic acid decarboxylase at 10 mmol of amino acid, 1.05 mmol/L of labeled meso-DAP, and 32 umol/L of PLP; in short: as §1
Escherichia coli [24] = assay: Percent of inhibition of diaminopimelic acid decarboxylase at 5 mmol of amino acid, 1.05 mmol/L of labeled meso-DAP, and 32 umol/L of PLP; in short: as §1
Escherichia coli [25] = assay: Percent of inhibition of diaminopimelic acid decarboxylase at 2 mmol of amino acids, 1.05 mmol/L of labeled meso-DAP, and 32 umol/L of PLP; in short: as §1
Enterobacter cloacae [26] = assay: Minimum inhibitory concentration compared to D-cycloserine, against Enterobacter cloacae 60.22; remark: listed apart in the source
Escherichia coli [27] = assay: Percent of inhibition of v decarboxylase at 1 mmol of amino acids, 1.05 mmol/L of labeled meso-DAP, and 32 umol/L of PLP; in short: as §1
Escherichia coli [28] = assay: Percent of inhibition of DAP decarboxylase at 10 mmol of amino acids, 1.05 mmol/L of labeled meso-DAP, and 32 umol/L of PLP; in short: as §1
[29] = Pseudomonas aeruginosa, read-out: MIC
[30] = Escherichia coli, ATCC 9637, read-out: MIC

## NC(/C=C(\Cl)CC(N)C(=O)O)C(=O)O (stereo unspecified)
Escherichia coli [1]
  inhibition: 18%
Escherichia coli [2]
  MIC: > 128 µg/mL
Escherichia coli [3]
  Inhibition: 50%
Escherichia coli [4]
  inhibition: 53%

## C=C(CC(N)C(=O)O)CC(N)C(=O)O (stereo in doubt; 4) [listing 1 of 2 here]
Escherichia coli [5]
  Bacterial growth: Growth
Escherichia coli [6]
  inhibition: 15%
Escherichia coli [7]
  inhibition: 30%
Escherichia coli [8]
  inhibition: 5%

## C=C(C[C@@H](N)C(=O)O)C[C@@H](N)C(=O)O.C=C(C[C@H](N)C(=O)O)C[C@H](N)C(=O)O
Escherichia coli [9]
  MIC: 8 µg/mL
Pseudomonas aeruginosa [10]
  MIC: 32 µg/mL
Pseudomonas aeruginosa [11]; [29]
  MIC: 4 µg/mL
[12]
  MIC: 32 µg/mL
Providencia rettgeri
  MIC: 64 µg/mL
Serratia marcescens
  MIC: 4 µg/mL
Escherichia coli [6]
  inhibition: 10%
Escherichia coli [2]
  MIC: 2 µg/mL
Serratia liquefaciens
  MIC: 4 µg/mL
Klebsiella pneumoniae
  MIC: 16 µg/mL
Escherichia coli [13]
  MIC: 16 µg/mL
[14]
  MIC: 8 µg/mL
Escherichia coli [7]
  inhibition: 20%
Escherichia coli [15]
  MIC: 8 µg/mL
Enterobacter cloacae [16]
  MIC: 16 µg/mL
Citrobacter freundii
  MIC: 8 µg/mL
Escherichia coli [8]
  inhibition: 5%

## NCCCC[C@H](N)C(=O)O
Escherichia coli [17]
  Bacterial growth: Absence of growth

## NC(/C=C/CC(N)C(=O)O)C(=O)O (stereo unspecified)
Escherichia coli [18]
  Inhibition: 0%
Escherichia coli [19]
  inhibition: 65%
Escherichia coli [3]
  Inhibition: 0%
Escherichia coli [20]
  inhibition: 77%
Escherichia coli [21]
  Inhibition: 0%

## C[C@@H]1O[C@@H]1P(=O)(O)O [FOSFOMYCIN]
Pseudomonas aeruginosa [22]
  MIC: 32 µg/mL (≈ 232 µM)
Escherichia coli [2]; [30]
  MIC: 16 µg/mL (≈ 116 µM)

## N[C@H](CCC[C@H](N)C(=O)O)C(=O)O
Escherichia coli [17]
  Bacterial growth: Absence of growth

## CC(CC(N)C(=O)O)CC(N)C(=O)O (stereo unspecified)
Escherichia coli [18]
  Inhibition: 0%
Escherichia coli [23]
  inhibition: 55%
Escherichia coli [19]
  inhibition: 12%
Escherichia coli [3]
  Inhibition: 0%
Escherichia coli [24]
  inhibition: 43%

## C/C(=C\C(N)C(=O)O)CC(N)C(=O)O (stereo unspecified)
Escherichia coli [18]
  Inhibition: 21%
Escherichia coli [6]
  inhibition: 50%
Escherichia coli [25]
  inhibition: 20%
Escherichia coli [3]
  Inhibition: 50%
Escherichia coli [21]
  Inhibition: 0%

## CC1(C)S[C@@H]2[C@H](NC(=O)[C@H](N)c3ccccc3)C(=O)N2[C@H]1C(=O)O [AMPICILLIN]
Pseudomonas aeruginosa [22]
  MIC: 512 µg/mL (≈ 1470 µM)
Escherichia coli [2]; [30]
  MIC: 5 µg/mL (≈ 14.3 µM)

## C=C(CC(N)C(=O)O)CC(N)C(=O)O (stereo in doubt; 4) [listing 2 of 2 here]
Escherichia coli [18]
  Inhibition: 90%
Escherichia coli [9]
  MIC: 2 µg/mL (≈ 9.89 µM)
Pseudomonas aeruginosa [10]
  MIC: 16 µg/mL (≈ 79.1 µM)
Pseudomonas aeruginosa [11]
  MIC: 4 µg/mL (≈ 19.8 µM)
[12]
  MIC: 128 µg/mL (≈ 633 µM)
Providencia rettgeri
  MIC: 128 µg/mL (≈ 633 µM)
Serratia marcescens
  MIC: 2 µg/mL (≈ 9.89 µM)
Enterobacter cloacae [26]
  MIC: 16 µg/mL (≈ 79.1 µM)
Escherichia coli [2]
  MIC: 2 µg/mL (≈ 9.89 µM)
Serratia liquefaciens
  MIC: 2 µg/mL (≈ 9.89 µM)
Klebsiella pneumoniae
  MIC: 32 µg/mL (≈ 158 µM)
Escherichia coli [13]
  MIC: 32 µg/mL (≈ 158 µM)
[14]
  MIC: 16 µg/mL (≈ 79.1 µM)
Escherichia coli [15]
  MIC: 32 µg/mL (≈ 158 µM)
Escherichia coli [3]
  Inhibition: 95%
Escherichia coli [21]
  Inhibition: 90%
Citrobacter freundii
  MIC: 16 µg/mL (≈ 79.1 µM)

## N[C@@H]1CONC1=O [CYCLOSERINE]
Pseudomonas aeruginosa [22]
  MIC: 128 µg/mL (≈ 1250 µM)
Escherichia coli [9]
  MIC: 32 µg/mL (≈ 313 µM)
Pseudomonas aeruginosa [10]
  MIC: 64 µg/mL (≈ 627 µM)
[12]
  MIC: 8 µg/mL (≈ 78.4 µM)
Providencia rettgeri
  MIC: 128 µg/mL (≈ 1250 µM)
Serratia marcescens
  MIC: 128 µg/mL (≈ 1250 µM)
Escherichia coli [2]; [30]
  MIC: 0.25 µg/mL (≈ 2.45 µM)
Serratia liquefaciens
  MIC: 8 µg/mL (≈ 78.4 µM)
Klebsiella pneumoniae
  MIC: 8 µg/mL (≈ 78.4 µM)
Escherichia coli [13]
  MIC: 0.5 µg/mL (≈ 4.9 µM)
[14]
  MIC: 128 µg/mL (≈ 1250 µM)
Escherichia coli [15]
  MIC: 128 µg/mL (≈ 1250 µM)
Enterobacter cloacae [16]
  MIC: 2 µg/mL (≈ 19.6 µM)
Citrobacter freundii
  MIC: 2 µg/mL (≈ 19.6 µM)

## C=C(CC(N)C(=O)O)CC(N)C(=O)O (stereo in doubt; (+)-4)
Pseudomonas aeruginosa [11]
  MIC: 6 µg/mL (≈ 29.7 µM)
Escherichia coli [2]
  MIC: 6 µg/mL (≈ 29.7 µM)

## CC(N)(/C=C/CC(N)C(=O)O)C(=O)O (stereo unspecified)
Escherichia coli [18]
  Inhibition: 0%
Escherichia coli [19]
  inhibition: 0%
Escherichia coli [3]
  Inhibition: 0%
Escherichia coli [20]
  inhibition: 0%

## CC(N)(CCCC(N)C(=O)O)C(=O)O (stereo unspecified)
Escherichia coli [18]
  Inhibition: 74%
Escherichia coli [6]
  inhibition: 35%
Escherichia coli [25]
  inhibition: 18%
Escherichia coli [2]
  MIC: 512 µg/mL (≈ 2510 µM)
Escherichia coli [3]
  Inhibition: 90%
Escherichia coli [27]
  inhibition: 8%
Escherichia coli [21]
  Inhibition: 38%

## C=C(C[C@@H](N)C(=O)O)C[C@H](N)C(=O)O
Escherichia coli [9]
  MIC: 2 µg/mL (≈ 9.89 µM)
Pseudomonas aeruginosa [10]
  MIC: 16 µg/mL (≈ 79.1 µM)
Pseudomonas aeruginosa [11]; [29]
  MIC: 4 µg/mL (≈ 19.8 µM)
[12]
  MIC: 128 µg/mL (≈ 633 µM)
Providencia rettgeri
  MIC: 64 µg/mL (≈ 317 µM)
Serratia marcescens
  MIC: 4 µg/mL (≈ 19.8 µM)
Escherichia coli [6]
  inhibition: 22%
Escherichia coli [28]
  inhibition: 30%
Escherichia coli [2]
  MIC: 2 µg/mL (≈ 9.89 µM)
Serratia liquefaciens
  MIC: 2 µg/mL (≈ 9.89 µM)
Klebsiella pneumoniae
  MIC: 16 µg/mL (≈ 79.1 µM)
Escherichia coli [13]
  MIC: 32 µg/mL (≈ 158 µM)
[14]
  MIC: 16 µg/mL (≈ 79.1 µM)
Escherichia coli [15]
  MIC: 4 µg/mL (≈ 19.8 µM)
Enterobacter cloacae [16]
  MIC: 16 µg/mL (≈ 79.1 µM)
Citrobacter freundii
  MIC: 32 µg/mL (≈ 158 µM)
Escherichia coli [8]
  inhibition: 8%

## C=C(CC(N)C(=O)O)CC(N)C(=O)O (single isomer, unassigned; (-))
Pseudomonas aeruginosa [11]; [29]
  MIC: 4 µg/mL (≈ 19.8 µM)
Escherichia coli [2]; Escherichia coli, ATCC 9637
  MIC: 4 µg/mL (≈ 19.8 µM)

## C/C(=C/C(N)C(=O)O)CC(N)C(=O)O (stereo unspecified)
Escherichia coli [18]
  Inhibition: 0%
Escherichia coli [6]
  inhibition: 54%
Escherichia coli [25]
  inhibition: 33%
Escherichia coli [7]
  inhibition: 73%
Escherichia coli [3]
  Inhibition: 55%
Escherichia coli [21]
  Inhibition: 0%
Escherichia coli [8]
  inhibition: 17%
